Data from ChEMBL document CHEMBL1138191, “Synthesis, pharmacological evaluation, and molecular modeling studies of novel peptidic CAAX analogues as farnesyl-protein-transferase inhibitors” (J Med Chem, 2006).
The source made the active and inactive calls. No cut-off for these calls is given here.

Legend:
[1] = tested on: MCF10; assay: Antiproliferative activity against MCF10 cell line; assay type: functional, cell-based; conditions: Homo sapiens
[2] = tested on: MDA-MB-231; assay: Antiproliferative activity against MDA-MB-231 cell line; assay type: functional, cell-based; conditions: Homo sapiens
How it was run: (§1)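 Monolayers in RPMI-1640 with 10% FBS, seeded ~10% confluent and allowed 24 h recovery. Compounds in DMSO at varying concentrations for 24 h (37 °C, 5% CO2), then washout and 48 h further growth. Viability by sulforhodamine B; %T/C relative to vehicle-treated controls; 50% growth-inhibitory concentration taken from dose/effect curve.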

[3] = Inhibitory activity against farnesyl transferase
[4] = tested on: T47D; assay: Antiproliferative activity against T47D cell line; assay type: functional, cell-based; conditions: Homo sapiens; how it was run: as §1
[5] = tested on: NIH3T3; assay: Antiproliferative activity against NIH3T3 cell line; assay type: functional, cell-based; conditions: Mus musculus
How it was run: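 NIH3T3 fibroblasts were grown in DMEM with 10% calf serum and seeded at ~10% confluency with 24 h attachment. A range of compound concentrations in DMSO was applied for 24 h at 37 °C in 5% CO2, then washed off, followed by 48 h further incubation. Growth by sulforhodamine B; %T/C versus vehicle; IC50 from dose/effect curve.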

[6] = tested on: MCF7; assay: Antiproliferative activity against MCF7 cell line; assay type: functional, cell-based; conditions: Homo sapiens; how it was run: as §1
[7] = tested on: FRTL-5; assay: Antiproliferative activity against FRTL5 cell line; assay type: functional, cell-based; conditions: Rattus norvegicus
How it was run: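 FRTL-5 rat thyroid cells were grown in Coon's modified Ham F12 with 5% calf serum plus six hormones, including TSH 1 × 10^-10 M. Cells were seeded at ~10% confluency and attached for 24 h. Compounds in DMSO were applied for 24 h at 37 °C in 5% CO2, then washed out, followed by 48 h culture. SRB read-out, %T/C; IC50 from dose/effect curve; vehicle controls.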

[8] = tested on: LoVo; assay: Antiproliferative activity against LoVo cell line; assay type: functional, cell-based; conditions: Homo sapiens; how it was run: as §1

SMILES | IC50 [3] [µM] | IC50 [2] [µM] | IC50 [4] [µM] | IC50 [6] [µM] | IC50 [8] [µM] | Activity [1] | Activity [2] | Activity [4] | Activity [5] | Activity [6] | Activity [7] | Activity [8]
CSCC[C@H](NC(=O)[C@@H](Cc1cc(C)c(O)cc1C)NC(=O)[C@@H](NC(=O)[C@@H](N)CS)C(C)C)C(=O)O | 10.5 |  |  |  |  | inactive | inactive | inactive | inactive | inactive | inactive | inactive
CSCC[C@H](NC(=O)[C@H](Cc1ccc(O)c(C)c1C)NC(=O)[C@@H](NC(=O)[C@H](CS)NC=O)C(C)C)C(=O)O | 10.3 | 100 | 100 |  |  |  |  |  |  |  |  | 
COC(=O)[C@H](CCSC)NC(=O)[C@@H](Cc1ccc(O)c(C)c1C)NC(=O)[C@@H](NC(=O)[C@@H](N)CS)C(C)C | 70.5 |  |  |  |  | inactive | inactive | inactive | inactive | inactive | inactive | inactive
CSCC[C@H](NC(=O)[C@@H](Cc1cc(C)c(O)cc1C)NC(=O)[C@@H](NC(=O)[C@H](CS)NC=O)C(C)C)C(=O)O | 10.2 |  |  |  |  |  |  |  |  |  |  | 
CSCC[C@H](NC(=O)[C@H](Cc1cc(C)c(O)cc1C)NC(=O)[C@@H](NC(=O)[C@H](CS)NC=O)C(C)C)C(=O)O | 5.5 |  |  |  |  |  |  |  |  |  |  | 
CSCC[C@H](NC(=O)[C@@H](Cc1ccc(O)cc1C)NC(=O)[C@@H](NC(=O)[C@@H](N)CS)C(C)C)C(=O)O | 11.4 |  |  |  |  | inactive | inactive | inactive | inactive | inactive | inactive | inactive
CSCC[C@H](NC(=O)[C@@H](Cc1ccc(O)c(C)c1C)NC(=O)[C@@H](NC(=O)[C@@H](N)CS)C(C)C)C(=O)O | 4.3 |  |  |  |  | inactive | inactive | inactive | inactive | inactive | inactive | inactive
COC(=O)[C@H](CCSC)NC(=O)[C@H](Cc1ccc(O)c(C)c1C)NC(=O)[C@@H](NC(=O)[C@@H](N)CS)C(C)C | 20.4 | 83 | 90 | 65 | 9.1 |  |  |  |  |  |  | 

Second part, led by results:

IC50 [3] [µM] | IC50 [2] [µM] | IC50 [4] [µM] | IC50 [6] [µM] | IC50 [8] [µM] | SMILES | Activity [1] | Activity [2] | Activity [4] | Activity [5] | Activity [6] | Activity [7] | Activity [8]
1 |  |  |  |  | CSCC[C@H](NC(=O)[C@H]1CC2CCCCC2N1C(=O)[C@@H](NC(=O)[C@@H](N)CS)C(C)C)C(=O)O (stereo not given in full) | inactive | inactive | inactive | inactive | inactive | inactive | inactive
2.5 |  |  |  |  | CSCC[C@H](NC(=O)[C@H](Cc1cc(C)c(O)cc1C)NC(=O)[C@@H](NC(=O)[C@@H](N)CS)C(C)C)C(=O)O | inactive | inactive | inactive | inactive | inactive | inactive | inactive
4.3 |  |  |  |  | CSCC[C@H](NC(=O)[C@@H](Cc1ccc(C)cc1C)NC(=O)[C@@H](NC(=O)[C@@H](N)CS)C(C)C)C(=O)O | inactive | inactive | inactive | inactive | inactive | inactive | inactive
0.1 |  |  |  |  | CSCC[C@H](NC(=O)[C@H](Cc1ccc(O)c(C)c1C)NC(=O)[C@@H](NC(=O)[C@@H](N)CS)C(C)C)C(=O)O | inactive | inactive | inactive | inactive | inactive | inactive | inactive
2.2 |  |  |  |  | CSCC[C@H](NC(=O)[C@H](Cc1ccc(C)cc1C)NC(=O)[C@@H](NC(=O)[C@@H](N)CS)C(C)C)C(=O)O | inactive | inactive | inactive | inactive | inactive | inactive | inactive
4.3 |  |  |  |  | CSCC[C@H](NC(=O)[C@H](Cc1ccc(O)cc1C)NC(=O)[C@@H](NC(=O)[C@@H](N)CS)C(C)C)C(=O)O | inactive | inactive | inactive | inactive | inactive | inactive | inactive
